# Key:
# [1] = test system: Candida albicans; assay: Evaluation of In vitro antifungal activity against Candida albicans 406 by broth macro dilution method; assay type: functional
# Procedure, shortened: (§1)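 Yeast MIC and MFC by broth macrodilution per NCCLS M27-P in RPMI-1640 buffered with 0.165 M MOPS. Fluconazole in sterile water, other drugs in DMSO. C. parapsilosis ATCC 22019 is the reference strain in each run. MIC is the lowest concentration with turbidity ≤ the 80% inhibition standard. For MFC, 0.04 mL from clear tubes is plated on Sabouraud agar; MFC is the lowest concentration giving ≤1 colony.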
# [2] = test system: Microsporum canis; assay: In vitro evaluation of minimum inhibitory concentration against Microsporum canis 47; assay type: functional; conditions: Microsporum canis; read-out: MIC
# Procedure, shortened: (§2)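 Stocks are 800 μg/mL in 50% ethanol. Each plate gets 10 μL of inoculum at 10^5 cfu/mL. Incubation at 25 °C, 48 h for yeasts and 120 h for dermatophytes and molds. Organisms are ATCC strains or clinical isolates.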
# [3] = test system: Candida albicans; assay: Evaluation of In vitro antifungal activity against Candida albicans C52 by broth macro dilution method; assay type: functional; procedure, shortened: as §1
# [4] = test system: Kluyveromyces marxianus; assay: Evaluation of In vitro antifungal activity against Candida pseudotropicalis ATCC 28838 by broth macro dilution method; assay type: functional; procedure, shortened: as §1
# [5] = test system: Candida albicans; assay: Evaluation of […] antifungal activity against Candida albicans 60 by broth macro dilution method; assay type: functional; procedure, shortened: as §1
# [6] = test system: Trichophyton benhamiae; assay: In vitro evaluation of minimum inhibitory concentration against Trichophyton mentagrophytes 23; assay type: functional, Arthroderma benhamiae; conditions: Trichophyton benhamiae; read-out: MIC; procedure, shortened: as §2
# [7] = test system: Cryptococcus neoformans; assay: Evaluation of In vitro antifungal activity against Cryptococcus neoformans 87 by broth macro dilution method; assay type: functional; procedure, shortened: as §1
# [8] = test system: Pichia kudriavzevii; assay: Evaluation of In vitro antifungal activity against Candida krusei 70 by broth macro dilution method; assay type: functional; procedure, shortened: as §1
# [9] = test system: Mus sp.; assay: In vivo evaluation of % survival rate after peroral administration on 5th day at dose 0.5 mg/kg; assay type: functional; conditions: route oral
# [10] = test system: Meyerozyma guilliermondii; assay: Evaluation of In vitro antifungal activity against Candida guilliermondii 26 by broth macro dilution method; assay type: functional; procedure, shortened: as §1
# [11] = test system: Candida albicans; assay: Evaluation of In vitro antifungal activity against Candida albicans 2.01 by broth macro dilution method; assay type: functional; procedure, shortened: as §1
# [12] = test system: Mus musculus; assay: In vivo evaluation of % survival rate after peroral administration on 7th day at dose 0.5 mg/kg; assay type: functional; conditions: Mus musculus, po
# [13] = test system: Candida albicans; assay: Evaluation of In vitro antifungal activity against Candida albicans 76 by broth macro dilution method; assay type: functional; procedure, shortened: as §1
# [14] = test system: Mus sp.; assay: In vivo evaluation of % survival rate after peroral administration on 7th day at dose 1 mg/kg; assay type: functional; conditions: route oral, 1 mg/kg
# [15] = test system: Candida parapsilosis; assay: Evaluation of In vitro antifungal activity against Candida parapsilosis 2.07 by broth macro dilution method; assay type: functional; conditions: Lodderomyces parapsilosis; procedure, shortened: as §1
# [16] = test system: Mus sp.; assay: In vivo evaluation of % survival rate after peroral administration on 5th day at dose 1 mg/kg; assay type: functional; conditions: Mus sp., po
# [17] = test system: Candida albicans; assay: Evaluation of In vitro antifungal activity against Candida albicans 60 by broth macro dilution method
# [18] = test system: Meyerozyma guilliermondii; assay: In vitro evaluation of minimum inhibitory concentration against Candida guilliermondii 26; assay type: functional; conditions: Meyerozyma guilliermondii; read-out: MIC; procedure, shortened: as §2
# [19] = test system: Mus sp.; assay: In vivo evaluation of % survival rate after peroral administration on 9th day at dose 1 mg/kg; assay type: functional; conditions: route oral, 1 mg/kg
# [20] = test system: Pichia kudriavzevii; assay: In vitro evaluation of minimum inhibitory concentration against Candida krusei 70; assay type: functional; conditions: Pichia kudriavzevii; read-out: MIC; procedure, shortened: as §2
# [21] = test system: Aspergillus niger; assay: In vitro evaluation of minimum inhibitory concentration against Aspergillus niger 18; assay type: functional; conditions: Aspergillus niger; read-out: MIC; procedure, shortened: as §2
# [22] = test system: Candida albicans; assay: Evaluation of In vitro antifungal activity against Candida albicans 31 by broth macro dilution method; assay type: functional; procedure, shortened: as §1
# [23] = test system: Mus sp.; assay: In vivo evaluation of % survival rate after peroral administration on 3rd day at dose 1 mg/kg; assay type: functional; conditions: Mus sp., po
# [24] = test system: Candida parapsilosis; assay: Evaluation of In vitro antifungal activity against Candida parapsilosis ATCC 22019 by broth macro dilution method; assay type: functional; conditions: Lodderomyces parapsilosis; procedure, shortened: as §1
# [25] = test system: Candida parapsilosis; assay: In vitro evaluation of minimum inhibitory concentration against Candida parapsilosis 61; assay type: functional; conditions: Lodderomyces parapsilosis; read-out: MIC; procedure, shortened: as §2
# [26] = test system: Candida tropicalis; assay: Evaluation of In vitro antifungal activity against Candida tropicalis 50 by broth macro dilution method; assay type: functional; procedure, shortened: as §1
# [27] = test system: Nakaseomyces glabratus; assay: Evaluation of In vitro antifungal activity against Torulopsis glabrata 78 by broth macro dilution method; assay type: functional; procedure, shortened: as §1
# [28] = test system: Trichophyton rubrum; assay: In vitro evaluation of minimum inhibitory concentration against Trichophyton rubrum 90; assay type: functional; conditions: Trichophyton rubrum; read-out: MIC; procedure, shortened: as §2
# [29] = test system: Pichia kudriavzevii; assay: Evaluation of In vitro antifungal activity against Candida krusei C64 by broth macro dilution method; assay type: functional; procedure, shortened: as §1
# [30] = test system: Candida albicans; assay: In vitro evaluation of minimum inhibitory concentration against Candida albicans 76; assay type: functional; procedure, shortened: as §2
# [31] = test system: Mus sp.; assay: In vivo evaluation of % survival rate after peroral administration on 3rd day at dose 0.5 mg/kg; assay type: functional; conditions: route oral
# [32] = test system: Cryptococcus neoformans; assay: Evaluation of In vitro antifungal activity against Cryptococcus neoformans 74 by broth macro dilution method; assay type: functional; procedure, shortened: as §1
# [33] = test system: Kluyveromyces marxianus; assay: Evaluation of In vitro antifungal activity against yeasts by broth macro dilution method; assay type: functional; procedure, shortened: as §1
# [34] = test system: Rattus norvegicus; assay: In vivo evaluation of antifungal activity against vaginal candidosis in rat at dose 0.25 mg/kg on 15th day; assay type: functional
# Procedure, shortened: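 Groups of 10 female Wistar rats given estradiol 25 mg/kg sc on day -5, infected intravaginally with C. albicans by sterile swab on day 0; infection confirmed on day 3 by swab culture (TSB, then Sabouraud agar). Oral dosing once daily on days 3, 4, 5; vehicle controls. Vaginal swabs cultured on days 10 and 15; read-out % cured (culture-negative).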
# [35] = test system: Aspergillus fumigatus; assay: In vitro evaluation of minimum inhibitory concentration against Aspergillus fumigatus 33; assay type: functional; conditions: Aspergillus fumigatus; read-out: MIC; procedure, shortened: as §2
# [36] = test system: Candida albicans; assay: Evaluation of In vitro antifungal activity against Candida albicans C56 by broth macro dilution method; assay type: functional; procedure, shortened: as §1
# [37] = test system: Candida parapsilosis; assay: Evaluation of In vitro antifungal activity against Candida parapsilosis ATCC 141095 by broth macro dilution method; assay type: functional; conditions: Lodderomyces parapsilosis; procedure, shortened: as §1
# [38] = test system: Candida parapsilosis; assay: Evaluation of In vitro antifungal activity against Candida parapsilosis C292 by broth macro dilution method; assay type: functional; conditions: Lodderomyces parapsilosis; procedure, shortened: as §1
# [39] = test system: Candida parapsilosis; assay: Evaluation of In vitro antifungal activity against Candida parapsilosis C74 by broth macro dilution method; assay type: functional; conditions: Lodderomyces parapsilosis; procedure, shortened: as §1
# [40] = test system: Aspergillus flavus; assay: In vitro evaluation of minimum inhibitory concentration against Aspergillus flavus 19; assay type: functional; conditions: Aspergillus flavus; read-out: MIC; procedure, shortened: as §2
# [41] = test system: Candida albicans; assay: Evaluation of In vitro antifungal activity against Candida albicans ATCC 10231 by broth macro dilution method; assay type: functional; procedure, shortened: as §1
# [42] = test system: Mus sp.; assay: In vivo evaluation of % survival rate after peroral administration on 9th day at dose 0.5 mg/kg; assay type: functional; conditions: Mus sp., po
structure (smiles),measurement,setting,value
C[C@H]1N(C(=O)c2ccc(C(F)(F)F)cc2)C[C@H](O)O[C@@]1(Cn1cncn1)c1ccc(F)cc1F (stereo in doubt; (-)-39a),MFC,[1],> 64 µg/mL
same,MIC,[1],1 µg/mL
same,MIC,[2],40 µg/mL
same,MFC,[3],> 64 µg/mL
same,MIC,[3],0.5 µg/mL
same,MFC,[4],64 µg/mL
same,MIC,[5],1 µg/mL
same,MIC,[6],> 80 µg/mL
same,MFC,[7],> 64 µg/mL
same,MIC,[7],4 µg/mL
same,MFC,[8],> 64 µg/mL
same,MIC,[8],> 64 µg/mL
same,survival at 0.5 mg/kg,[9],100%
same,MFC,[10],> 64 µg/mL
same,MIC,[10],32 µg/mL
same,MFC,[11],> 64 µg/mL
same,MIC,[11],2 µg/mL
same,survival at 0.5 mg/kg,[12],80%
same,MFC,[13],> 64 µg/mL
same,MIC,[13],1 µg/mL
same,Survival,[14],100%
same,MFC,[15],> 64 µg/mL
same,MIC,[15],4 µg/mL
same,survival at 1 mg/kg,[16],100%
same,MFC,[17],> 64 µg/mL
same,MIC,[18],80 µg/mL
same,Survival,[19],100%
same,MIC,[20],> 80 µg/mL
same,MIC,[21],> 80 µg/mL
same,MFC,[22],> 64 µg/mL
same,MIC,[22],0.5 µg/mL
same,survival at 1 mg/kg,[23],100%
same,MFC,[24],32 µg/mL
same,MIC,[24],16 µg/mL
same,MIC,[25],40 µg/mL
same,MFC,[26],> 64 µg/mL
same,MIC,[26],> 64 µg/mL
same,MFC,[27],> 64 µg/mL
same,MIC,[27],> 64 µg/mL
same,MIC,[28],40 µg/mL
same,MFC,[29],> 64 µg/mL
same,MIC,[29],> 64 µg/mL
same,MIC,[30],10 µg/mL
same,survival at 0.5 mg/kg,[31],100%
same,MFC,[32],2 µg/mL
same,MIC,[32],0.25 µg/mL
same,MIC,[33],0.5 µg/mL
same,Cure rate,[34],100%
same,MIC,[35],80 µg/mL
same,MFC,[36],> 64 µg/mL
same,MIC,[36],1 µg/mL
same,MFC,[37],> 64 µg/mL
same,MIC,[37],> 64 µg/mL
same,MFC,[38],> 64 µg/mL
same,MIC,[38],8 µg/mL
same,MFC,[39],32 µg/mL
same,MIC,[39],2 µg/mL
same,MIC,[40],> 80 µg/mL
same,MFC,[41],> 64 µg/mL
same,MIC,[41],0.5 µg/mL
same,survival at 0.5 mg/kg,[42],40%

# — ChEMBL document CHEMBL1128448, “Synthesis and antifungal activity of new azole derivatives containing an N-acylmorpholine ring” (1995)
